Drawing on ChEMBL document CHEMBL4425163, “Structure elucidation of anti-methicillin resistant Staphylococcus aureus (MRSA) flavonoids from balsam poplar buds” (Bioorg Med Chem, 2016), this text covers MIC and IC50 for ten compounds.

Values after ≈ are worked out from the molar mass of the structure shown.

Experiment [1] concerns Staphylococcus aureus. The experiment in a line: Antibacterial activity against methicillin resistant Staphylococcus aureus clinical isolate 7 incubated […] by microdilution resazurin assay. The format is functional.
The subject of experiment [2] is Staphylococcus aureus. The experiment in a line: Antibacterial activity against methicillin resistant Staphylococcus aureus clinical isolate 9 incubated […] by microdilution resazurin assay. The format is functional. The conditions noted are these: Staphylococcus aureus, isolate 9; read-out: MIC.
Experiment [3] concerns Staphylococcus aureus. As to the kind of experiment: Antibacterial activity against Staphylococcus aureus ATCC 25923 incubated […] by microdilution resazurin assay. The format is functional. The conditions noted are these: Staphylococcus aureus, ATCC 25923; read-out: MIC.
Experiment [4] deals with Staphylococcus aureus. The experiment in a line: Antibacterial activity against methicillin resistant Staphylococcus aureus clinical isolate 10 incubated […] by microdilution resazurin assay. In kind it is functional. In general terms: Broth dilution looks for growth in wells or tubes with falling amounts of substance.
Experiment [5] has as its system Staphylococcus aureus. The experiment in a line: Antibacterial activity against methicillin resistant Staphylococcus aureus clinical isolate 3 incubated for 7 to 14 days by microdilution resazurin assay.
The test system of experiment [6] is Staphylococcus aureus. The experiment in a line: Antibacterial activity against methicillin resistant Staphylococcus aureus clinical isolate 4 incubated for 7 to 14 days by microdilution resazurin assay.
For experiment [7], the system named is Staphylococcus aureus. The experiment in a line: Antibacterial activity against methicillin resistant Staphylococcus aureus clinical isolate 5 incubated […] by microdilution resazurin assay. The format is functional.
A short description of experiment [8]: Cytotoxicity against human WS1 cells by resazurin reduction assay. The format is cell-based. Summed up:
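WS1 human fibroblast line; resazurin reduction test, slightly modified from an earlier method. Etoposide served as positive control.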
In general terms: Resazurin is reduced to fluorescent resorufin, in cell work by metabolically active cells.

Experiment [9] relates to Staphylococcus aureus. As to the kind of experiment: Antibacterial activity against methicillin resistant Staphylococcus aureus clinical isolate 2 incubated […] by microdilution resazurin assay. In kind it is functional.
Experiment [10] concerns Staphylococcus aureus. As to the kind of experiment: Antibacterial activity against methicillin resistant Staphylococcus aureus clinical isolate 1 incubated […] by microdilution resazurin assay. The format is functional.
Experiment [11] concerns Staphylococcus aureus. The experiment in a line: Antibacterial activity against methicillin resistant Staphylococcus aureus clinical isolate 6 incubated […] by microdilution resazurin assay. In kind it is functional. The conditions noted are these: Staphylococcus aureus, isolate 6; read-out: MIC.
The subject of experiment [12] is Staphylococcus aureus. The experiment in a line: Antibacterial activity against methicillin resistant Staphylococcus aureus clinical isolate 8 incubated […] by microdilution resazurin assay. In kind it is functional.
The mark [13] stands for this setting: Staphylococcus aureus, isolate 7, read-out: MIC.
Where [14] appears, read: Staphylococcus aureus, isolate 10, read-out: MIC.
Where [15] appears, read: Staphylococcus aureus, isolate 5, read-out: MIC.
The mark [16] stands for this setting: Staphylococcus aureus, isolate 2, read-out: MIC.
The mark [17] stands for this setting: Staphylococcus aureus, isolate 1, read-out: MIC.
The mark [18] stands for this setting: Staphylococcus aureus, isolate 8, read-out: MIC.

`COc1ccc(CCC(=O)c2c(O)c3c(c4c2OC(c2ccc(O)cc2)C(C/C=C/c2ccc(O)cc2)C4)OC(c2ccc(O)cc2)C(C/C=C/c2ccc(O)cc2)C3)cc1` (racemic): the MIC in [1] (setting [13]), in [2], in experiment [3], in [4] (setting [14]), in [5] and in [6] was greater than 50 µM in each case. For the same compound, the MIC in experiment [7] (setting [15]), in experiment [9] (setting [16]), in experiment [10] (setting [17]), in [11] and in experiment [12] (setting [18]) was greater than 50 µM in each case. Besides, the IC50 (as a rule, the concentration needed to halve the response being measured) in [8] (Homo sapiens, WS1) was greater than 10 µM.
For the compound `O=C(CCc1ccccc1)c1c(O)c2c(c3c1O[C@@H](c1ccc(O)cc1)[C@H](C/C=C/c1ccc(O)cc1)C3)O[C@@H](c1ccc(O)cc1)[C@H](O)C2` (racemic), the MIC in [1] (setting [13]), in experiment [2], in [3], in experiment [4] (setting [14]), in experiment [5] and in experiment [6] was 6 µM (≈ 4.02 µg/mL) in each case. The MIC in [7] (setting [15]), in experiment [9] (setting [16]), in experiment [10] (setting [17]), in experiment [11] and in [12] (setting [18]) was 6 µM (≈ 4.02 µg/mL) in each case. This compound returned an IC50 in experiment [8] (Homo sapiens, WS1) greater than 10 µM.
With `COc1ccc(CCC(=O)c2c(O)cc(O)c3c2O[C@@H](c2ccc(O)cc2)CC3)cc1`, the MIC – broadly, the lowest concentration found to suppress growth – is 13 µM (≈ 5.47 µg/mL) in [1] (setting [13]); 13 µM (≈ 5.47 µg/mL) in experiment [2]; 25 µM (≈ 10.5 µg/mL) in experiment [3]; 25 µM (≈ 10.5 µg/mL) in experiment [4] (setting [14]); 13 µM (≈ 5.47 µg/mL) in experiment [5]; 25 µM (≈ 10.5 µg/mL) in [6]. Besides, the minimum inhibitory concentration (MIC) is 13 µM (≈ 5.47 µg/mL) in experiment [7] (setting [15]); 13 µM (≈ 5.47 µg/mL) in experiment [9] (setting [16]); 13 µM (≈ 5.47 µg/mL) in [10] (setting [17]); 25 µM (≈ 10.5 µg/mL) in experiment [11]; 13 µM (≈ 5.47 µg/mL) in experiment [12] (setting [18]). Besides, the 50% inhibitory concentration (IC50) in experiment [8] (Homo sapiens, WS1) is greater than 10 µM.
As for `COc1ccc(CCC(=O)c2c(O)cc(O)c3c2OC(c2ccc(O)cc2)C(O)C3)cc1` (stereo in doubt; (-)-16), the MIC in experiment [1] (setting [13]) amounted to 25 µM (≈ 10.9 µg/mL); in experiment [2] it was 50 µM (≈ 21.8 µg/mL); in [4] (setting [14]) it was 25 µM (≈ 10.9 µg/mL); in experiment [5], 25 µM (≈ 10.9 µg/mL); in experiment [7], 13 µM (≈ 5.67 µg/mL); in experiment [9] (setting [16]), 25 µM (≈ 10.9 µg/mL). In addition, the results for the MIC in experiment [10] (setting [17]), in [11] and in experiment [12] (setting [18]) were 50 µM (≈ 21.8 µg/mL), 50 µM (≈ 21.8 µg/mL) and greater than 50 µM, respectively. The same compound showed an IC50 in [8] (Homo sapiens, WS1) greater than 10 µM.
For the compound `O=C(CCc1ccccc1)c1c(O)cc(O)c2c1OC(c1ccc(O)cc1)C(O)C2` (stereo in doubt; (-)-15), the minimal inhibitory concentration (MIC) in experiment [1] (setting [13]) is 25 µM (≈ 10.2 µg/mL); in experiment [2], 50 µM (≈ 20.3 µg/mL); in [4] (setting [14]), 25 µM (≈ 10.2 µg/mL); in experiment [5] it was 50 µM (≈ 20.3 µg/mL); in [6] it was 50 µM (≈ 20.3 µg/mL); in [7] (setting [15]) it was 25 µM (≈ 10.2 µg/mL). The minimum inhibitory concentration (MIC) worked out at 25 µM (≈ 10.2 µg/mL) in experiment [9] (setting [16]), 50 µM (≈ 20.3 µg/mL) in [10] (setting [17]), 50 µM (≈ 20.3 µg/mL) in experiment [11] and 50 µM (≈ 20.3 µg/mL) in [12] (setting [18]). The same compound gave a 50% inhibitory concentration (IC50) in experiment [8] (Homo sapiens, WS1) greater than 10 µM.
As for `COc1ccc(CCC(=O)c2c(O)cc(O)c(C/C=C/c3ccc(O)cc3)c2O)cc1`, the MIC in [1] (setting [13]) is 25 µM (≈ 10.5 µg/mL); in experiment [2], 25 µM (≈ 10.5 µg/mL); in experiment [3] it was greater than 50 µM; in experiment [4] (setting [14]), 25 µM (≈ 10.5 µg/mL); in experiment [5], 13 µM (≈ 5.47 µg/mL); in experiment [6], 13 µM (≈ 5.47 µg/mL). In addition, the MIC in experiment [7] (setting [15]) stood at 13 µM (≈ 5.47 µg/mL); in experiment [9] (setting [16]), 25 µM (≈ 10.5 µg/mL); in [10] (setting [17]), 50 µM (≈ 21 µg/mL); in [11], 25 µM (≈ 10.5 µg/mL); in experiment [12] (setting [18]) it was 25 µM (≈ 10.5 µg/mL). The IC50 in [8] (Homo sapiens, WS1) is greater than 10 µM.
As to `O=C(CCc1ccccc1)c1c(O)c2c(c3c1OC(c1ccc(O)cc1)C(C/C=C/c1ccc(O)cc1)C3)OC(c1ccc(O)cc1)C(C/C=C/c1ccc(O)cc1)C2` (racemic; form 1), the minimum inhibitory concentration (MIC) in experiment [1] (setting [13]), in experiment [2], in [4] (setting [14]), in [5], in [6] and in [7] (setting [15]) was greater than 50 µM in each case. The minimum inhibitory concentration (MIC) in experiment [9] (setting [16]), in [10] (setting [17]), in experiment [11] and in experiment [12] (setting [18]) was greater than 50 µM in each case. For the same compound, in [8], the IC50 came to 2.3 µM.
As to `O=C(CCc1ccccc1)c1c(O)c2c(c3c1OC(c1ccc(O)cc1)C(C/C=C/c1ccc(O)cc1)C3)OC(c1ccc(O)cc1)C(C/C=C/c1ccc(O)cc1)C2` (racemic; form 2), the minimal inhibitory concentration (MIC) in experiment [3] was greater than 50 µM. This compound also showed an IC50 in experiment [8] greater than 10 µM.
As for `O=C(CCc1ccccc1)c1c(O)cc(O)c2c1OC(c1ccc(O)cc1)CC2` (stereo in doubt; (-)-12), the MIC is 6 µM (≈ 2.34 µg/mL) in experiment [1] (setting [13]); 13 µM (≈ 5.08 µg/mL) in experiment [2]; 13 µM (≈ 5.08 µg/mL) in experiment [4] (setting [14]); 6 µM (≈ 2.34 µg/mL) in experiment [5]; 6 µM (≈ 2.34 µg/mL) in experiment [7] (setting [15]); 6 µM (≈ 2.34 µg/mL) in [9]. Moreover, the MIC in [10] was 6 µM (≈ 2.34 µg/mL); in experiment [11] it was 13 µM (≈ 5.08 µg/mL); in experiment [12], 6 µM (≈ 2.34 µg/mL). Besides, the IC50 in [8] (Homo sapiens, WS1) is greater than 10 µM.
Take `O=C(CCc1ccccc1)c1c(O)cc2c(c1O)CC(O)C(c1ccc(O)cc1)O2` (stereo in doubt; (+)-17): the minimum inhibitory concentration (MIC) was 50 µM (≈ 20.3 µg/mL) in experiment [1], 50 µM (≈ 20.3 µg/mL) in [3], greater than 50 µM in experiment [4] and 50 µM (≈ 20.3 µg/mL) in experiment [12].
